Data on 40 molecules can be found in ChEMBL document CHEMBL2150914, “Synthesis and biological evaluation of N-arylbenzo[b]thieno[3,2-d]pyrimidin-4-amines and their pyrido and pyrazino analogues as Ser/Thr kinase inhibitors” (Eur J Med Chem, 2012).

Assay [1] in a line: Inhibition of pig CK1delta/epsilon isolated from brain using RRKHAAIGpSAYSITA as substrate and [gamma32P]ATP after 30 mins by scintillation counting. More on the design: species or system Sus scrofa.
Assay [2] has as its target Dual specificity tyrosine-phosphorylation-regulated kinase 1A (Rattus norvegicus, UniProt Q63470). Kind of assay: Inhibition of rat recombinant GST-tagged DYRK1A expressed in Escherichia coli using KKISGRLSPIMTEQ as substrate and [gamma32P]ATP after 30 mins by scintillation counting. In outline: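 Rat DYRK1A, expressed in E. coli as a GST fusion and purified on glutathione-agarose. Blanks subtracted. Activity given as % of uninhibited maximum. DMSO dilution controls.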

Assay [3] addresses Cyclin-dependent kinase 5/CDK5 activator 1 (Homo sapiens, UniProt Q00535). Put plainly: Inhibition of human recombinant GST-tagged CDK5/p25 expressed in Escherichia coli using histone H1 as substrate and [gamma32P]ATP after 30 mins by scintillation counting.
The target of assay [4] is Glycogen synthase kinase-3 (Sus scrofa, UniProt B2LUN4+I6LNT8). Kind of assay: Inhibition of pig GSK3alpha/beta isolated from brain using YRRAAVPPSPSLSRHSSPHQpSEDEEE as substrate and [gamma32P]ATP after 30 mins by scintillation counting. The gist of the method: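 Assay run at 30 °C in one of two buffers: buffer A (Tris-HCl pH 7.5 with MgCl2, EGTA, DTT, heparin) or buffer B (Mops pH 7.2 with beta-glycerophosphate, EGTA, MgCl2, DTT, vanadate). Peptide substrate. Blank values subtracted and activity expressed as % of maximal, uninhibited activity. Controls with matching DMSO dilutions.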

Assay [5] addresses Dual specificity protein kinase CLK1 (Homo sapiens, UniProt P49759). Kind of assay: Inhibition of human recombinant GST-tagged CLK1 expressed in Escherichia coli using GRSRSRSRSRSR as substrate and [gamma32P]ATP after 30 mins by scintillation counting.

Chain of Dual specificity protein kinase CLK1 (P49759 whole entry): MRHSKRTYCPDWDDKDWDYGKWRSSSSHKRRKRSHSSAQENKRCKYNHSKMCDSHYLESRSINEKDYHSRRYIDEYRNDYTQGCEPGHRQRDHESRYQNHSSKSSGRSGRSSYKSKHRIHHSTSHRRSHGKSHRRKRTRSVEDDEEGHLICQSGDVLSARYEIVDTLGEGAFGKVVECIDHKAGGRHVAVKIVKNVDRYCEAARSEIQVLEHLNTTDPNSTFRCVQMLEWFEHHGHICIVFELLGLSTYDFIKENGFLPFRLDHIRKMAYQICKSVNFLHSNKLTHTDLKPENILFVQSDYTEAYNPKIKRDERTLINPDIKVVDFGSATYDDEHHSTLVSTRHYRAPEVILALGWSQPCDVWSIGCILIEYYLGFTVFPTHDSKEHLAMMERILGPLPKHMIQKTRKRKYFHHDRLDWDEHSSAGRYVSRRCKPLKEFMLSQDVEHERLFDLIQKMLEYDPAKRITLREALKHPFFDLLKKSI
Chain of Cyclin-dependent kinase 5/CDK5 activator 1 (Q00535 whole entry): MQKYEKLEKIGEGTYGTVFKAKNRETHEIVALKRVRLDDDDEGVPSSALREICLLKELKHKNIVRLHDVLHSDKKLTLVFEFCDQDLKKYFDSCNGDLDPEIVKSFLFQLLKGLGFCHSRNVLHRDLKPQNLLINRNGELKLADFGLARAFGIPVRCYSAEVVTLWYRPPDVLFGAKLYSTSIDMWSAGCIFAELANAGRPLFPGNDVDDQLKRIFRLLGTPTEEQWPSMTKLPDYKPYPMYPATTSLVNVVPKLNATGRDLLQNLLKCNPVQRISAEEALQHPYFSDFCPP
Chain of Cyclin-dependent kinase 5/CDK5 activator 1 (Q15078 whole entry, further chain): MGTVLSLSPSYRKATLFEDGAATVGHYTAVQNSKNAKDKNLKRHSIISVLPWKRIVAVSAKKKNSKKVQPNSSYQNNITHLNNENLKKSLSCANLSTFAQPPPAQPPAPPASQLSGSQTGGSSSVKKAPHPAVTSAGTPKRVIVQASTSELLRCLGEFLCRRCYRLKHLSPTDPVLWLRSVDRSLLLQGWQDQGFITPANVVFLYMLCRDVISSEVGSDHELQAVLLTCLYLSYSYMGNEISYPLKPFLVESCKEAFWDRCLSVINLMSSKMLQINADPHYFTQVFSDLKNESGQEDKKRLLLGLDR

As usually defined, the IC50 is the point on the concentration scale where inhibition reaches its midpoint. For `c1ccc2c(c1)sc1c(Nc3ccc4c(c3)OCO4)ncnc12`, the IC50 in assay [1], in assay [2], in assay [3] and in assay [4] was > 10 µM throughout.
Take `COc1cc(Nc2ncnc3c2sc2nccnc23)cc(OC)c1OC`: the 50% inhibitory concentration (IC50) in assay [1], in assay [2], in assay [3] and in assay [4] was > 10 µM throughout.
In the case of `Fc1cc(Br)ccc1Nc1ncnc2c1sc1ccccc12`, the IC50 in assay [1], in assay [2], in assay [3] and in assay [4] was > 10 µM throughout.
In the case of `COc1ccc(Nc2ncnc3c2sc2nccnc23)cc1OC`, the IC50 in assay [1], in assay [2], in assay [3] and in assay [4] was > 10 µM each time.
As to `Fc1cc(Br)ccc1Nc1ncnc2c1sc1nccnc12`, the IC50 in assay [1], in assay [2], in assay [3] and in assay [4] was > 10 µM each time.
On to `COc1ccc(Nc2ncnc3c2sc2cccnc23)cc1OC`, for which the IC50 in assay [5] was > 10 µM; in assay [1], > 10 µM; in assay [2] it was 3.7 µM; in assay [3], > 10 µM; in assay [4] it was > 10 µM.
In the case of `Nc1ncnc2c1sc1nccnc12`, the IC50 in assay [1] is 2.4 µM; in assay [2], > 10 µM; in assay [3], > 10 µM; in assay [4] it was > 10 µM.
As for `COc1ccc(Nc2ncnc3c2sc2ncccc23)cc1OC`, the IC50 is 3.4 µM in assay [5]; > 10 µM in assay [1]; 2.9 µM in assay [2]; > 10 µM in assay [3]; > 10 µM in assay [4].
For the molecule `O=[N+]([O-])c1cc(Nc2ncnc3c2sc2ncccc23)ccc1O`, the IC50 in assay [5], in assay [1], in assay [2], in assay [3] and in assay [4] was > 10 µM each time.
As for `COc1cc(Nc2ncnc3c2sc2nccnc23)cc(OC)c1`, the IC50 in assay [1] is 7.8 µM; in assay [2] it was > 10 µM; in assay [3] it was > 10 µM; in assay [4] it was > 10 µM.
For the molecule `COc1cc(Nc2ncnc3c2sc2ccccc23)cc(OC)c1`, the IC50 in assay [1], in assay [2], in assay [3] and in assay [4] was > 10 µM in each case.
Regarding `COc1cc(Nc2ncnc3c2sc2cccnc23)cc(OC)c1`, the IC50 in assay [5], in assay [1], in assay [2], in assay [3] and in assay [4] was > 10 µM throughout.
`c1cnc2sc3c(Nc4ccc5c(c4)OCO5)ncnc3c2c1`: the IC50 in assay [5] is 2.2 µM; in assay [1], 0.44 µM; in assay [2], > 10 µM; in assay [3], > 10 µM; in assay [4] it was > 10 µM.
As for `COc1ccc(Nc2ncnc3c2sc2ccccc23)cc1`, the IC50 in assay [1], in assay [2], in assay [3] and in assay [4] was > 10 µM throughout.
Regarding `O=[N+]([O-])c1cc(Nc2ncnc3c2sc2nccnc23)ccc1O`, the IC50 in assay [1] was 1.4 µM; in assay [2] it was > 10 µM; in assay [3], > 10 µM; in assay [4] it was > 10 µM.
Take `O=[N+]([O-])c1cc(Nc2ncnc3c2sc2ccccc23)ccc1O`: the IC50 in assay [1], in assay [2], in assay [3] and in assay [4] was > 10 µM each time.
In the case of `COc1cc(Nc2ncnc3c2sc2cccnc23)cc(OC)c1OC`, the IC50 in assay [5] was > 10 µM; in assay [1], 4.1 µM; in assay [2], > 10 µM; in assay [3], > 10 µM; in assay [4], > 10 µM.
As to `c1cnc2c(n1)sc1c(Nc3ccc4c(c3)OCCO4)ncnc12`, the IC50 in assay [1], in assay [2], in assay [3] and in assay [4] was > 10 µM throughout.
`c1ccc2c(c1)sc1c(Nc3ccc4c(c3)OCCO4)ncnc12`: the IC50 in assay [1], in assay [2], in assay [3] and in assay [4] was > 10 µM throughout.
Regarding `c1cnc2sc3c(Nc4ccc5c(c4)OCCO5)ncnc3c2c1`, the IC50 in assay [5], in assay [1], in assay [2], in assay [3] and in assay [4] was > 10 µM each time.
On to `c1ccc(Nc2ncnc3c2sc2ccccc23)cc1`, for which the IC50 in assay [1], in assay [2], in assay [3] and in assay [4] was > 10 µM in each case.
In the case of `COc1ccc(Nc2ncnc3c2sc2cccnc23)cc1`, the IC50 in assay [5], in assay [1], in assay [2], in assay [3] and in assay [4] was > 10 µM throughout.
As for `Fc1cc(Br)ccc1Nc1ncnc2c1sc1cccnc12`, the IC50 is > 10 µM in assay [5]; 11 µM in assay [1]; 7.3 µM in assay [2]; > 10 µM in assay [3]; > 10 µM in assay [4].
For `c1ccc(Nc2ncnc3c2sc2nccnc23)cc1`, the IC50 in assay [1] is 5 µM; in assay [2], > 10 µM; in assay [3], > 10 µM; in assay [4], > 10 µM.
In the case of `c1cnc2c(n1)sc1c(Nc3ccc4c(c3)OCO4)ncnc12`, the IC50 in assay [1], in assay [2], in assay [3] and in assay [4] was > 10 µM in each case.
Regarding `O=[N+]([O-])c1cc(Nc2ncnc3c2sc2cccnc23)ccc1O`, the IC50 in assay [5] was > 10 µM; in assay [1], 0.12 µM; in assay [2] it was 5.8 µM; in assay [3], > 10 µM; in assay [4], > 10 µM.
`Nc1ncnc2c1sc1ccccc12`: the IC50 was 0.79 µM in assay [1], 5.1 µM in assay [2], 5.2 µM in assay [3] and > 10 µM in assay [4].
In the case of `c1cnc2c(c1)sc1c(Nc3ccc4c(c3)OCCO4)ncnc12`, the IC50 in assay [5], in assay [1], in assay [2], in assay [3] and in assay [4] was > 10 µM throughout.
For `COc1ccc(Nc2ncnc3c2sc2nccnc23)cc1`, the IC50 in assay [1], in assay [2], in assay [3] and in assay [4] was > 10 µM each time.
In the case of `COc1ccc(Nc2ncnc3c2sc2ncccc23)cc1`, the IC50 in assay [5] was 3.3 µM; in assay [1] it was 0.52 µM; in assay [2], > 10 µM; in assay [3], > 10 µM; in assay [4], > 10 µM.
In the case of `Nc1ncnc2c1sc1cccnc12`, the IC50 in assay [5] is 5.2 µM; in assay [1], 1.8 µM; in assay [2], 6 µM; in assay [3], > 10 µM; in assay [4], > 10 µM.
`Fc1cc(Br)ccc1Nc1ncnc2c1sc1ncccc12`: the IC50 in assay [5] was 2.1 µM; in assay [1] it was 0.28 µM; in assay [2] it was 0.89 µM; in assay [3], > 10 µM; in assay [4], > 10 µM.
As to `COc1cc(Nc2ncnc3c2sc2ncccc23)cc(OC)c1`, the IC50 in assay [5], in assay [1], in assay [2], in assay [3] and in assay [4] was > 10 µM in each case.
With `COc1cc(Nc2ncnc3c2sc2ccccc23)cc(OC)c1OC`, the IC50 in assay [1], in assay [2], in assay [3] and in assay [4] was > 10 µM throughout.
As for `c1ccc(Nc2ncnc3c2sc2ncccc23)cc1`, the IC50 in assay [5] was 4.5 µM; in assay [1], 0.18 µM; in assay [2], > 10 µM; in assay [3], > 10 µM; in assay [4], > 10 µM.
Take `COc1ccc(Nc2ncnc3c2sc2ccccc23)cc1OC`: the IC50 in assay [1] is > 10 µM; in assay [2], 3.7 µM; in assay [3], > 10 µM; in assay [4], > 10 µM.
With `Nc1ncnc2c1sc1ncccc12`, the IC50 in assay [5] was 0.68 µM; in assay [1], 0.031 µM; in assay [2] it was 2.8 µM; in assay [3], > 10 µM; in assay [4] it was > 10 µM.
Consider `COc1cc(Nc2ncnc3c2sc2ncccc23)cc(OC)c1OC`, for which the IC50 in assay [5], in assay [1], in assay [2], in assay [3] and in assay [4] was > 10 µM each time.
Consider `c1ccc(Nc2ncnc3c2sc2cccnc23)cc1`, for which the IC50 in assay [5] is > 10 µM; in assay [1], 1.6 µM; in assay [2], > 10 µM; in assay [3], > 10 µM; in assay [4], > 10 µM.
Regarding `c1cnc2c(c1)sc1c(Nc3ccc4c(c3)OCO4)ncnc12`, the IC50 in assay [5], in assay [1], in assay [2], in assay [3] and in assay [4] was > 10 µM in each case.
